Measured values taken from ChEMBL document CHEMBL4513216, “Probing the Open Global Health Chemical Diversity Library for Multistage-Active Starting Points for Next-Generation Antimalarials” (ACS Infect Dis, 2020).

Test: Toxicity liver stage against HepG2, at 10uM
Format: cell-based
Parameters: test concentration 10 uM, cell line HepG2-A16-CD81EGFP
Conditions: human, HepG2-A16-CD81EGFP cells; read-out: INHIBITION
Outline: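 Uninfected HepG2-A16-CD81EGFP cells, 3 × 10^3 per well, 1536-well, plated on prespotted compound at 10 μM final, parasite-free screening media added to match infected plates; puromycin 10 μM positive, DMSO 0.5% negative; run in parallel with 48 h PbLuc assay at 37 °C, 5% CO2; viability by CellTiter-Glo luminescence, normalized to controls.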
`Cc1ncc2c(n1)CN(CC(=O)Nc1ccncc1)CC2` showed a cytotoxicity at 10 µM of -8.7%. `CCOCC1CC2(CCN(C(=O)c3ncccn3)CC2)CO1` (stereo not drawn) showed a cytotoxicity at 10 µM of 4.93%. `O=C(NC1CCC1)c1c2c(N3CCCC3)ncnc2n2ccccc12` showed a cytotoxicity at 10 µM of -82.4%. With `CCNc1ccnc(NCc2cn3nc(C)sc3n2)n1` the cytotoxicity at 10 µM was -3.41%. Work on `Fc1ccccc1-c1nc(CNCCn2cccn2)cs1` yielded a cytotoxicity at 10 µM of -9.53%. For `CC(C)NC(=O)c1cc(-c2ccc(S(C)(=O)=O)cc2)c2cnn(C)c2n1`, the cytotoxicity at 10 µM was 8.3%. Molecule `CN(Cc1ccccc1)C(=O)CN1CCOC(Cn2cncn2)C1` (stereo not drawn) has a cytotoxicity at 10 µM of -3.66%. With `CCCS(=O)(=O)N1Cc2nccn2CC(Cn2cccn2)C1` (stereo not drawn) the cytotoxicity at 10 µM was -120%. For `CCCc1n[nH]c(C2CN(C(=O)CCCn3ccnc3C)CCO2)n1` (stereo not drawn), the cytotoxicity at 10 µM was 6.03%. For `CC(=O)NS(=O)(=O)c1ccc(F)c(C(F)(F)F)c1`, the cytotoxicity at 10 µM was -4.73%. With `CSc1ccccc1C(=O)N1CCOC(CCN(C)C)C1` (stereo not drawn) the cytotoxicity at 10 µM was 7.46%. In the case of `CC(C)OCCCN(Cc1ccncc1)Cc1cccc(F)c1`, the cytotoxicity at 10 µM is reported as -15.6%. `Cc1nnc2ccc(OCCNS(=O)(=O)c3cccs3)nn12` showed a cytotoxicity at 10 µM of -12.1%. `CS(=O)(=O)NCC1(O)CCCN(C(=O)CCn2cc(Cl)cn2)CC1` (stereo not drawn) showed a cytotoxicity at 10 µM of -144%. For `CCOCC1CN(Cc2cccnc2)Cc2nn(C)cc21` (stereo not drawn), the cytotoxicity at 10 µM was -81.6%. In the case of `CNC(=O)CN(C)Cc1ccc(F)cc1Cl`, the cytotoxicity at 10 µM is reported as -2.9%. With `CCN1CCN(C(=O)c2c[nH]c(C(C)C)n2)c2ccccc21` the cytotoxicity at 10 µM was 11.2%. Molecule `O=C(Cc1cccs1)N1CCOCC1CO` (stereo not drawn) has a cytotoxicity at 10 µM of -4.63%. `CCc1ccccc1OCCN1C[C@@H](NS(C)(=O)=O)[C@H](C(C)C)C1` showed a cytotoxicity at 10 µM of -47.5%. `CCN(CC(=O)NC)S(=O)(=O)c1cnc2c(c1)c(C)nn2C` gave a cytotoxicity at 10 µM of -1.56%. With `CCn1ccnc1CN1CCCC(CO)(Cc2cccc(Cl)c2)C1` (stereo not drawn) the cytotoxicity at 10 µM was -0.0444%. Work on `Cc1ncc(CC(=O)N2CCCCC2CCN2CCCC2)c(=O)[nH]1` (stereo not drawn) yielded a cytotoxicity at 10 µM of -9.2%. In the case of `CC(C)=CCN1C(=O)[C@@H]2CC[C@H]1CN(C(=O)CCc1n[nH]c(C)c1C)C2`, the cytotoxicity at 10 µM is reported as 5.54%. Work on `Cc1nc(C2CCCN2C(=O)COCc2ccccc2)no1` (stereo not drawn) yielded a cytotoxicity at 10 µM of -2.66%. Molecule `CCC[C@H]1CN(S(=O)(=O)c2c(C)noc2C)C[C@@H]1N` has a cytotoxicity at 10 µM of -0.288%. `CC(NC(=O)NCCCN(C)S(C)(=O)=O)c1ccc(F)cc1` (stereo not drawn) showed a cytotoxicity at 10 µM of -21.9%. For `O=C(Cc1n[nH]c2ccccc12)N1CCC(Nc2cccnn2)CC1`, the cytotoxicity at 10 µM was -7.44%. `CNS(=O)(=O)CC1CCCN1C(=O)c1ccc2cc[nH]c2c1` (stereo not drawn) showed a cytotoxicity at 10 µM of -0.651%. In the case of `CC(=O)N1CCCC(Cc2cncc(Br)c2)CC1` (stereo not drawn), the cytotoxicity at 10 µM is reported as 4.99%. For `Cc1ccc(S(=O)(=O)N2CCC(O)(CN(C)C)C2)cc1` (stereo not drawn), the cytotoxicity at 10 µM was -7.02%. Work on `O=C(CC[C@@H]1CCCN2CCCC[C@H]12)N1CCC(c2nnc[nH]2)CC1` yielded a cytotoxicity at 10 µM of 2.61%. Molecule `CCN(CC1CCOCC1)C(=O)C1CC(=O)N(Cc2cccnc2)C1` (stereo not drawn) has a cytotoxicity at 10 µM of 0.719%. `CCc1ccccc1OCC(=O)Nc1ccnc(OCCN(C)C)c1` showed a cytotoxicity at 10 µM of 17.8%. Work on `O=C(O)CN(Cc1ccsc1)CC1CCCO1` (stereo not drawn) yielded a cytotoxicity at 10 µM of -4.39%. Work on `Cc1cc(C(=O)Nc2ccc(OCC3CCOCC3)cc2)[nH]n1` yielded a cytotoxicity at 10 µM of -7.04%. Work on `O=C(CCSc1ccc(F)cc1)NS(=O)(=O)c1ccc2c(c1)OCCO2` yielded a cytotoxicity at 10 µM of 2.36%. For `CN1CCN(C(=O)Cc2ccc(S(=O)(=O)C(F)F)cc2)CC1`, the cytotoxicity at 10 µM was 12%. Work on `COCCc1noc(CNC2CCSC2)n1` (stereo not drawn) yielded a cytotoxicity at 10 µM of -15%. In the case of `CCOCCN1CCN(Cc2nc(CC(C)C)no2)CC1`, the cytotoxicity at 10 µM is reported as -13%. Molecule `Cc1ncccc1Oc1nccnc1C1CCCN(C(C)C)C1` (stereo not drawn) has a cytotoxicity at 10 µM of -10.1%. For `CC(C)n1cc(N2CC(C(=O)N3CCN(C)CC3)CC2=O)cn1` (stereo not drawn), the cytotoxicity at 10 µM was 1.44%. In the case of `Cc1c(C(C)NC2CSCCSC2)cnn1-c1ccc(F)cc1F` (stereo not drawn), the cytotoxicity at 10 µM is reported as -11.1%. Work on `COc1ccc(-c2cc(C[C@@H]3C[C@H](N(C)C)C3(C)C)no2)cc1` yielded a cytotoxicity at 10 µM of -1.3%. `Clc1ccc(OCCN2CCN(CCn3cncn3)CC2)cc1` showed a cytotoxicity at 10 µM of -17.4%. Work on `CCNC(=O)[C@@H]1C[C@@H](n2cc(CN(CC)CC)nn2)CN1` yielded a cytotoxicity at 10 µM of 0.334%. With `CN(CCc1ccccn1)C(=O)C(c1cccnc1)N1CCOCC1` (stereo not drawn) the cytotoxicity at 10 µM was 2.03%. `CCOCC(=O)N1C[C@H]2CN(CC3CC3)C(=O)[C@H]2C1` gave a cytotoxicity at 10 µM of 3.94%. `O=C1[C@H]2CN(Cc3ccccc3)C[C@H]2CN1CCN1CCCC1` showed a cytotoxicity at 10 µM of -3.84%. For `CCN(CCNC(=O)c1ccccc1Br)C1CC1`, the cytotoxicity at 10 µM was 3.32%. In the case of `CS(=O)(=O)c1cn[nH]c1C1CCCN1C(=O)c1cccnc1` (stereo not drawn), the cytotoxicity at 10 µM is reported as -14.6%. `Cc1noc(C)c1CN1C[C@@H]2C[C@H](C(=O)NCC3CC3)N(C)[C@@H]2C1` gave a cytotoxicity at 10 µM of -1.24%. Work on `COCc1nc2cc(NCc3sc(C)nc3C)ccc2o1` yielded a cytotoxicity at 10 µM of 29.1%. `Cc1ccc(CN2CCN(Cc3cc(C)n[nH]3)CC2CCO)cc1` (stereo not drawn) showed a cytotoxicity at 10 µM of 1.13%. `c1cnn(CC2CN(c3ncnc4c3CCC4)CCO2)c1` (stereo not drawn) gave a cytotoxicity at 10 µM of 31.2%. Molecule `CCN(CC)CCCNCc1cc2cc(C)cc(C)c2[nH]c1=O` has a cytotoxicity at 10 µM of 7.63%. For `Cc1nn(C)c(N(C)C)c1CNCc1ccccc1Cn1ccnc1`, the cytotoxicity at 10 µM was -15.3%. Work on `O=C(C1CCCC1)N1CCC2(CC1)OCCO2` yielded a cytotoxicity at 10 µM of 2.53%. `COc1ccc(F)cc1C(=O)N1CCCC(CNS(C)(=O)=O)C1` (stereo not drawn) showed a cytotoxicity at 10 µM of -20%. Molecule `CCC1CCCCN1C(=O)Cn1cnc(C#N)n1` (stereo not drawn) has a cytotoxicity at 10 µM of -22.1%. `COc1ccc(NC(=O)N(C)Cc2ccc(Br)o2)cn1` showed a cytotoxicity at 10 µM of 12%. With `COCCn1cc(NC(=O)NCC(c2cccc(F)c2)N(C)C)cn1` (stereo not drawn) the cytotoxicity at 10 µM was -5.6%. In the case of `Cc1ccc(NC(=O)NCCc2cnn(C)c2)c(N(C)C)n1`, the cytotoxicity at 10 µM is reported as 13.4%. `Cc1ccc(OCCCNC(=O)Cc2nc3ncccn3n2)cc1` showed a cytotoxicity at 10 µM of -1.08%. `CC(NC(=O)NCCCn1cccn1)c1ccc2c(c1)OCCCO2` (stereo not drawn) gave a cytotoxicity at 10 µM of -9.13%. With `CC1(c2ccccc2)CCCN(Cc2nnc(-c3cccnc3)o2)C1` (stereo not drawn) the cytotoxicity at 10 µM was -6.64%. `CC(C)c1nnc2n1CCN(C(=O)c1ccc(CN(C)C)cc1)C2` showed a cytotoxicity at 10 µM of 5.2%. `Cc1nc(C2CCCN2C(=O)Cn2cncn2)no1` (stereo not drawn) showed a cytotoxicity at 10 µM of -2.51%. `COCCC1CCN(CC(C)n2cnc3ccccc32)CC1` (stereo not drawn) showed a cytotoxicity at 10 µM of 6.67%. In the case of `Cc1nc(CN2C[C@@H](CN3CCOCC3)[C@@H](CO)C2)c2ccccn12`, the cytotoxicity at 10 µM is reported as 0.363%. `CNc1cccc(C2CCCN(C(=O)Cc3ccccc3)C2)n1` (stereo not drawn) gave a cytotoxicity at 10 µM of -6.5%. Molecule `Cc1cccc(S(=O)(=O)N2CSCC2C(=O)NCC2CC2)c1` (stereo not drawn) has a cytotoxicity at 10 µM of -6.14%. `Cc1ccccc1S(=O)(=O)N[C@@H]1CC[C@@H](N2CCNC(=O)C2)[C@@H]1O` showed a cytotoxicity at 10 µM of 4.29%. Work on `COc1cccc(-n2cc(CN(C)C(=O)c3cnc(O)cn3)cn2)c1` yielded a cytotoxicity at 10 µM of -14.7%. `CCN1CCC(NC(=O)CNC(C)Cn2cccn2)CC1` (stereo not drawn) showed a cytotoxicity at 10 µM of 9.19%. In the case of `O=C1NCCCCC1Sc1nnc(-c2cccnc2)n1C1CC1` (stereo not drawn), the cytotoxicity at 10 µM is reported as -3.86%. With `CC(=O)Nc1ncc(S(=O)(=O)N2CCC(C)CC2)s1` the cytotoxicity at 10 µM was 14.8%. `CN1Cc2c(C(=O)Nc3cccnc3)ncn2-c2ccccc2S1(=O)=O` gave a cytotoxicity at 10 µM of -4%. For `CC(C)n1nc(CNc2ncccn2)c2c1CN(S(C)(=O)=O)CC2`, the cytotoxicity at 10 µM was -138%. `Cc1cccc(Cc2cc(C)nc(C3CCCNC3)c2)c1` (stereo not drawn) showed a cytotoxicity at 10 µM of 1.58%. In the case of `CCc1ccc(CN(C)Cc2cnc(S(=O)(=O)CC)n2CCOC)cc1`, the cytotoxicity at 10 µM is reported as -2.19%. `CC(Nc1cccc(CN2CCOC2=O)c1)C(=O)Nc1cccc(F)c1` (stereo not drawn) gave a cytotoxicity at 10 µM of -9.16%. With `CC(C)(C)OC(=O)N1CCCN1C(=O)c1cccc2cc[nH]c12` the cytotoxicity at 10 µM was 2.84%. With `CSc1ccc(NC(=O)COCc2ccccc2)nc1` the cytotoxicity at 10 µM was 7.01%.
